Experimental data from publication PMC8572679 (Journal of Pharmaceutical Analysis, 2020).
One block for each compound: values may come before it.

Experiments:
CYP51 enzyme lysate = CYP51 enzyme lysate (Saccharomyces cerevisiae, UniProt P10614); assay: Enzymatic reaction in recombinant CYP51 enzyme lysate; assay type: biochemical, Saccharomyces cerevisiae S288C; details: NADPH 0.5 mM, 0-4 h
[1] = Pharmacokinetics of BBR, M1 and M2 in vivo after single oral administration; details: ICR mice; for AUC(0-t) / AUC(0-inf) / Cmax / MRT last / MRT inf / half-life: ICR, mouse, plasma, po, 200 mg/kg, two-compartment model, mean ± SD; for AUC(0-t): AUC(0–24 h); for AUC(0-t) / AUC(0-inf) / Cmax / MRT last / MRT inf: BBR in plasma; for MRT last: MRT(0–24 h); for MRT inf: MRT(0−∞); for half-life: t1/2, BBR in plasma; for level in plasma (below the lower limit of quantitation): any of the time points
In short: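 Male ICR mice, fasted 12 h, got a single oral dose of BBR 200 mg/kg + voriconazole 30 mg/kg, with food allowed after 3 h. Retrobulbar blood was drawn into heparinised tubes at 0.17–24 h (11 times) and stored at −20 °C. 100 μL plasma was precipitated with 300 μL methanol containing internal standard. BBR, M1 and M2 were measured by LC-MS/MS, with a curve of 1–1000 ng/mL and a lower limit of quantitation of 1 ng/mL.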

CYP51 = assay: Activity of CYP51 in four standard bacterial strains; assay type: cell-based, E. faecalis, S. epidermidis, E. cloacae, and E. faecium
In short: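 The four strains were resuscitated, plate-counted and diluted to equal density. 100 μL culture went into 0.9 mL sterile anaerobic medium, N₂-flushed, sealed and held at 37 °C. Groups were methanol control, 10 μL of 50 mg/mL BBR, or BBR plus 3.5 μg/mL voriconazole. After 48 and 72 h, cells were sonicated and CYP51 activity was measured by sterol 14α-demethylase ELISA kit.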

gut microbiota = assay: 16S rRNA analysis of the feces of ICR mice after oral administration; assay type: in vivo
[2] = cited from earlier work
mice gut microbiota = assay: Metabolism of BBR by the mice gut microbiota in vitro; assay type: in vitro ADME; details: BBR 50 mg/mL + voriconazole 3.5 μg/mL vs BBR group
In short: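 Mouse colon contents were homogenised anaerobically, 1 g in 20 mL autoclaved anaerobic medium, and preincubated 60 min at 37 °C under N₂. 1 mL culture received 10 μL methanol solution (BBR 50 mg/mL + voriconazole 3.5 μg/mL, BBR alone, or methanol control), was sealed and incubated at 37 °C for 12–72 h. It was quenched with methanol, centrifuged, diluted 50-fold and precipitated with methanol plus internal standard. BBR, M1 and M2 were measured by LC-MS/MS (ESI+), curve 1–1000 ng/mL.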

[3] = tested on: mouse intestinal microsomes; assay: Metabolism of BBR in mouse intestinal microsomes in vitro; assay type: in vitro ADME; details: BBR 50 mg/mL + voriconazole 3.5 μg/mL
[4] = tested on: E. faecalis, S. epidermidis, E. cloacae, and E. faecium; assay: Metabolism of BBR in the four standard bacterial strains; assay type: in vitro ADME; details: BBR 50 mg/mL + voriconazole 3.5 μg/mL, 72 h
In short: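 Plate-counted strains, equalised in density, were put in anaerobic medium (100 μL culture + 0.9 mL), N₂-flushed, sealed and preincubated 1 h at 37 °C. Each got 10 μL BBR (50 mg/mL solution) ± voriconazole (3.5 μg/mL solution) or methanol control and was incubated 48 and 72 h. It was quenched with 1 mL methanol containing internal standard and centrifuged. BBR, M1 and M2 were measured by LC-MS/MS (curve 1–1000 ng/mL) and % BBR metabolism calculated.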

[5] = oral BBR 200 mg/kg + voriconazole 30 mg/kg
[6] = feces 24 h after oral BBR, vs control group, P < 0.05

Sequence of CYP51 enzyme lysate (P10614 2-530): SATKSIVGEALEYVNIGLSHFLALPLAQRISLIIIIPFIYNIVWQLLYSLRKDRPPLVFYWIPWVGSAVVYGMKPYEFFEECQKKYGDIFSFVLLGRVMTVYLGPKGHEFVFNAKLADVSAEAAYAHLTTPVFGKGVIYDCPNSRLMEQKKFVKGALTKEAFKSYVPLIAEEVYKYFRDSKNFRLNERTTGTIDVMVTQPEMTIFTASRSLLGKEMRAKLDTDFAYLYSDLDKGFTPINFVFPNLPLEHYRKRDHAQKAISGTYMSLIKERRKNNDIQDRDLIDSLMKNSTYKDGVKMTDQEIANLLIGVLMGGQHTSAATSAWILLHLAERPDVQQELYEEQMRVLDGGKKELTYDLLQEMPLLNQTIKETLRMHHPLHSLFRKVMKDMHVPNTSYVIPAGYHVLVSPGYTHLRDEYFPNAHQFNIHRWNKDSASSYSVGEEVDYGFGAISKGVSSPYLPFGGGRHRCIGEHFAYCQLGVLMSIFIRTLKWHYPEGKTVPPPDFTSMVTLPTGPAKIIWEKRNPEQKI

production ratio of demethylated metabolite FF-MAS (CYP51 enzyme lysate; lanosterol 10 μg/mL, CYP51 enzyme lysate): increased significantly
Compound: CC(C)=CCC[C@@H](C)[C@H]1CC[C@@]2(C)C3=C(CC[C@]12C)[C@@]1(C)CC[C@H](O)C(C)(C)[C@@H]1CC3 [Lanosterol]

AUC(0-t) [1, 5]: 299 ± 56.4 ng·h/mL
AUC(0-t) ([1]; oral BBR 200 mg/kg): 272 ± 68.4 ng·h/mL
AUC(0-inf) [1, 5]: 388 ± 103 ng·h/mL
AUC(0-inf) ([1]; oral BBR 200 mg/kg): 334 ± 79.3 ng·h/mL
Cmax [1, 5]: 64.5 ± 20.1 ng/mL
Cmax ([1]; oral BBR 200 mg/kg): 44.3 ± 10.4 ng/mL
MRT last [1, 5]: 6.5 ± 1.4 h
MRT last ([1]; oral BBR 200 mg/kg): 7.39 ± 1.71 h
MRT inf [1, 5]: 10.4 ± 2.32 h
MRT inf ([1]; oral BBR 200 mg/kg): 12.7 ± 5.85 h
half-life [1, 5]: 9.91 ± 5.26 h
half-life ([1]; oral BBR 200 mg/kg): 8.44 ± 5.55 h
production ratios of M1 and M2 (CYP51 enzyme lysate; BBR 10 μg/mL, CYP51 enzyme lysate compared with the control): significantly increased
Compound: COc1ccc2cc3[n+](cc2c1OC)CCc1cc2c(cc1-3)OCO2 [BBR, Berberine]
activity of CYP51 compared with that in the strains alone (CYP51; four strains incubated with 50 mg/mL BBR for 72 h): not significantly different
abundance of Porphyromonadaceae (family level) (gut microbiota; after oral BBR, vs control group, P < 0.05 (Fig. S2)): significant increase
abundance of the genus Parabacteroides (gut microbiota; [6]): significant increase
abundances of five genera (Tyzzerella 3, Rikenellaceae RC9 gut group, Roseburia, Tyzzerella, Ruminococcus 1) (gut microbiota; [6]): significant decrease
share of BBR that could enter the blood (absorption rate) [2]: less than 10%

level in plasma (below the lower limit of quantitation) [1, 5]: < 1 ng/mL
Compound: COc1ccc2cc3[n+](cc2c1O)CCc1cc2c(cc1-3)OCO2 [M2, Berberrubine]

Compound: C[C@@H](c1ncncc1F)[C@](O)(Cn1cncn1)c1ccc(F)cc1F [voriconazole]
percentage of residual BBR after the addition of voriconazole (mice gut microbiota): significantly increased
production of M1 after the addition of voriconazole (mice gut microbiota): significantly decreased
production of M2 after the addition of voriconazole (mice gut microbiota): significantly decreased
decrease of production of M1 after adding voriconazole ([3]; 30 min): 21%
decrease of production of M2 after adding voriconazole ([3]; 30 min): 28%
decrease of production of M1 after adding voriconazole ([3]; 60 min): 25%
decrease of production of M2 after adding voriconazole ([3]; 60 min): 26%
decrease of production of M1 after adding voriconazole ([3]; 120 min): 20%
decrease of production of M2 after adding voriconazole ([3]; 120 min): 30%
level of M2 produced by each strain after the addition of voriconazole [4]: below the lower limit of quantitation
level of M1 produced by each strain after the addition of voriconazole ([4]; vs BBR group): significantly reduced
CYP51 activity after the addition of voriconazole (CYP51; four strains, BBR 50 mg/mL + voriconazole 3.5 μg/mL, 72 h): reduced
abundances of Parabacteroides, Tyzzerella 3, Rikenellaceae RC9 gut group, Roseburia, Tyzzerella, Ruminococcus 1 and Porphyromonadaceae after the addition of voriconazole (gut microbiota; oral BBR 200 mg/kg + voriconazole 30 mg/kg vs BBR 200 mg/kg (Fig. S3)): did not change significantly

level in plasma (below the lower limit of quantitation) [1, 5]: < 1 ng/mL
Compound: COc1c(O)ccc2cc3[n+](cc12)CCc1cc2c(cc1-3)OCO2 [M1, Thalifendine]
